Measured values taken from ChEMBL document CHEMBL3616436, “Synthesis, cytotoxicity and antimicrobial activity of thiourea derivatives incorporating 3-(trifluoromethyl)phenyl moiety” (Eur J Med Chem, 2015).
The source made the active and inactive calls. The rule behind the calls is not given here.

Experiments:
Pseudomonas aeruginosa [1] = assay: Antimicrobial activity against Pseudomonas aeruginosa NCTC 6749 after 18 hrs by twofold serial microdilution method; format: functional, organism-based
Escherichia coli [2] = assay: Antimicrobial activity against Escherichia coli ATCC 10538 after 18 hrs by twofold serial microdilution method; format: functional, organism-based
[3] = Cytotoxicity against BHK cells assessed as cell viability after 48 to 96 hrs by MTT assay; format: cell-based, Mesocricetus auratus; conditions: hamster
Candida albicans [4] = assay: Antimicrobial activity against Candida albicans ATCC 90028 after 24 hrs by twofold serial microdilution method; format: functional, organism-based
[5] = tested on: Human immunodeficiency virus 1; assay: Antiviral activity against HIV1 3B infected in human MT4 cells assessed as protection against virus-induced cytopathogenicity by MTT assay; format: functional, organism-based; conditions: Human immunodeficiency virus 1, 3B
[6] = tested on: Mycobacterium tuberculosis; assay: Antimycobacterial activity against drug-sensitive Mycobacterium tuberculosis Spec. 192; format: functional
Summary of the method: (§1)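 Classical test-tube successive-dilution method in Youmans' modification of Proskauer and Beck liquid medium with 10% bovine serum. Inoculum came from 14-day cultures. DMSO stock was 10 mg/mL, diluted geometrically in medium. Tubes were incubated at 37 °C. Concentrations tested were 3.1, 6.2, 12.5, 25, 50 and 100 µg/ml. MIC is the minimum concentration inhibiting growth relative to compound-free tubes.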

[7] = tested on: Mammalian orthoreovirus 1; assay: Antiviral activity against Reovirus type-1 ATCC VR-214 infected in BHK cells assessed as protection against virus-induced cytopathogenicity after 3 to 4 days by MTT assay; format: functional, cell-based; conditions: Mammalian orthoreovirus 1, ATCC VR-214, BHK
Summary of the method: (§2)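 Cells seeded in 96-well plates (BHK 5x10^4, MDBK 3x10^4 cells/well), grown overnight to confluence, infected at m.o.i. 0.01 (BHK for Reo-1, MDBK for BVDV); serial compound dilutions in maintenance medium with 0.5% inactivated FBS added after 1 h; viability by MTT after 3–4 days at 37°C; EC50 for 50% protection by linear regression.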

[8] = tested on: Vesicular stomatitis virus; assay: Antiviral activity against Vesicular stomatitis virus ATCC VR 1540 infected in African green monkey Vero 76 cells assessed as reduction of virus-plaque formation after 2 days by crystal violet staining; format: functional, organism-based; conditions: ATCC VR 1540, Vero, 48 h
[9] = tested on: Bordetella bronchiseptica; assay: Antimicrobial activity against Bordetella bronchiseptica ATCC 4617 after 18 hrs by twofold serial microdilution method; format: functional, organism-based
[10] = Cytotoxicity against African green monkey Vero 76 cells assessed as cell viability after 48 to 96 hrs by crystal violet staining; format: cell-based; conditions: chlorocebus sabaeus
Pseudomonas aeruginosa [11] = assay: Antimicrobial activity against Pseudomonas aeruginosa ATCC 15442 after 18 hrs by twofold serial microdilution method; format: functional, organism-based
Poliovirus 1 = assay: Antiviral activity against Poliovirus type 1 ATCC VR-1562 infected in African green monkey Vero 76 cells assessed as reduction of virus-plaque formation after 2 days by crystal violet staining; format: functional, organism-based; conditions: Enterovirus C, ATCC VR-1562, Vero, 48 h
Escherichia coli [12] = assay: Antimicrobial activity against Escherichia coli NCTC 8196 after 18 hrs by twofold serial microdilution method; format: functional, organism-based
Yellow fever virus = assay: Antiviral activity against Yellow fever virus 17D infected in BHK cells assessed as protection against virus-induced cytopathogenicity after 3 to 4 days by MTT assay; format: functional, cell-based
[13] = Cytotoxicity against human MT4 cells; format: cell-based
Candida albicans [14] = assay: Antimicrobial activity against Candida albicans ATCC 10231 after 24 hrs by twofold serial microdilution method; format: functional, organism-based
Escherichia coli [15] = assay: Antimicrobial activity against Escherichia coli ATCC 25922 after 18 hrs by twofold serial microdilution method; format: functional, organism-based
[16] = tested on: Mycobacterium tuberculosis; assay: Antimycobacterial activity against Mycobacterium tuberculosis H37Rv ATCC 25618; format: functional; summary of the method: as §1
Coxsackievirus B5 = assay: Antiviral activity against Human coxsackievirus B5 ATCC VR-29 infected in African green monkey Vero 76 cells assessed as reduction of virus-plaque formation after 3 days by crystal violet staining; format: functional, organism-based; conditions: Enterovirus B, ATCC VR-29, Vero, 72 h
Summary of the method: (§3)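 Plaque reduction: Vero-76 at 2x10^5 cells/well grown to confluent monolayers, infected 2 h at 50–100 PFU/well; after removing unadsorbed virus, overlay of D-MEM, 1% inactivated FBS, 0.75% methylcellulose with or without serial compound dilutions; 3 days at 37°C, fixed and stained with crystal violet in 50% ethanol, plaques counted; EC50 by linear regression.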

[17] = Antiviral activity against Bovine viral diarrhea virus 1-NADL ATCC VR-534 infected in MDBK cells assessed as protection against virus-induced cytopathogenicity after 3 to 4 days by MTT assay; format: functional, cell-based; conditions: Bovine viral diarrhea virus isolates and strains, ATCC VR-534, MDBK; summary of the method: as §2
Human alphaherpesvirus 1 = assay: Antiviral activity against Human herpesvirus 1 KOS ATCC VR-1493 infected in African green monkey Vero 76 cells assessed as reduction of virus-plaque formation after 3 days by crystal violet staining; format: functional, organism-based; conditions: Human alphaherpesvirus 1, KOS ATCC VR1493, Vero, 72 h; summary of the method: as §3
Vaccinia virus = assay: Antiviral activity against Human Vaccinia virus ATCC VR-1549 infected in African green monkey Vero 76 cells assessed as reduction of virus-plaque formation after 3 days by crystal violet staining; format: functional, organism-based; conditions: Orthopoxvirus vaccinia, ATCC VR-1549, Vero, 72 h
Candida parapsilosis = assay: Antimicrobial activity against Candida parapsilosis ATCC 22019 after 24 hrs by twofold serial microdilution method; format: functional, organism-based
Pseudomonas aeruginosa [18] = assay: Antimicrobial activity against Pseudomonas aeruginosa ATCC 27863 after 18 hrs by twofold serial microdilution method; format: functional, organism-based
[19] = Cytotoxicity against bovine MDBK cells assessed as cell viability after 48 to 96 hrs by MTT assay; format: cell-based, Bos taurus; conditions: cattle
CCRF-SB = assay: Cytotoxicity against human CCRF-SB cells after 96 hrs by MTT assay; format: functional
Summary of the method: (§4)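 Leukaemia/lymphoma lines seeded at 1×10^5 cells/ml in RPMI-1640 with 10% FCS and penicillin/streptomycin; incubated with serial dilutions at 37°C, 5% CO2; viability by MTT after 96 h; value is concentration reducing proliferation by 50%, with untreated controls undergoing at least three rounds of multiplication.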

CCRF-CEM = assay: Cytotoxicity against human CCRF-CEM cells after 96 hrs by MTT assay; format: functional; summary of the method: as §4
WIL2-NS = assay: Cytotoxicity against human WIL2-NS cells after 96 hrs by MTT assay; format: functional; summary of the method: as §4

FC(F)(F)c1cccc(NC(=S)NC2CCCCC2)c1
Activity (Pseudomonas aeruginosa [1]): inactive | Activity (Escherichia coli [2]): inactive | CC50 [3]: 14 µM | Activity (Candida albicans [4]): inactive | EC50 [5]: > 45 µM | MIC [6]: > 100 mg/L | EC50 [7]: > 14 µM | EC50 [8]: > 60 µM | Activity [9]: inactive | CC50 [10]: 60 µM | Activity (Pseudomonas aeruginosa [11]): inactive | EC50 (Poliovirus 1): > 60 µM | Activity (Escherichia coli [12]): inactive | EC50 (Yellow fever virus): > 14 µM | CC50 [13]: 45 µM | Activity (Candida albicans [14]): inactive | Activity (Escherichia coli [15]): inactive | MIC [16]: > 100 mg/L | EC50 (Coxsackievirus B5): > 60 µM | EC50 [17]: > 48 µM | EC50 (Human alphaherpesvirus 1): > 60 µM | EC50 (Vaccinia virus): > 60 µM | Activity (Candida parapsilosis): inactive | Activity (Pseudomonas aeruginosa [18]): inactive | CC50 [19]: 48 µM

CCOC(=O)c1ccc(NC(=S)Nc2cccc(C(F)(F)F)c2)cc1
Activity (Pseudomonas aeruginosa [1]): inactive | Activity (Escherichia coli [2]): inactive | CC50 [3]: 50 µM | Activity (Candida albicans [4]): inactive | EC50 [5]: > 23 µM | MIC [6]: > 100 mg/L | EC50 [7]: > 50 µM | EC50 [8]: > 71 µM | Activity [9]: inactive | CC50 [10]: 71 µM | Activity (Pseudomonas aeruginosa [11]): inactive | EC50 (Poliovirus 1): > 71 µM | Activity (Escherichia coli [12]): inactive | EC50 (Yellow fever virus): > 50 µM | CC50 [13]: 23 µM | Activity (Candida albicans [14]): inactive | Activity (Escherichia coli [15]): inactive | MIC [16]: > 100 mg/L | EC50 (Coxsackievirus B5): > 71 µM | EC50 [17]: > 64 µM | EC50 (Human alphaherpesvirus 1): > 71 µM | EC50 (Vaccinia virus): > 71 µM | Activity (Candida parapsilosis): inactive | Activity (Pseudomonas aeruginosa [18]): inactive | CC50 [19]: 64 µM

COc1cccc2c1C(=O)c1c(O)c3c(c(O)c1C2=O)C[C@@](O)(C(=O)CO)C[C@@H]3O[C@H]1C[C@H](N)[C@H](O)[C@H](C)O1 [DOXORUBICIN]
CC50 (CCRF-SB): 0.03 µM | CC50 (CCRF-CEM): 0.02 µM | CC50 (WIL2-NS): 0.02 µM
